Test results reported in ChEMBL document CHEMBL1800061 (J Med Chem, 2010).
Calls of active or inactive are those of the source. The calls are words filed in the database; no cut-off is given here.

Experiments:
[1] = molecular target: Homeodomain-interacting protein kinase 2 (Homo sapiens) (UniProt Q9H2X6); test: Inhibition of HIPK2 assessed as residual enzyme activity at 10 uM
[2] = molecular target: Mitogen-activated protein kinase 15 (Homo sapiens, UniProt Q8TD08); test: Inhibition of ERK8
[3] = molecular target: Calcium/calmodulin-dependent protein kinase kinase 2 (Homo sapiens, UniProt Q96RR4); test: Inhibition of CAMKKbeta assessed as residual enzyme activity at 10 uM
[4] = molecular target: Serine/threonine-protein kinase N2 (Homo sapiens) (UniProt Q16513); test: Inhibition of PRK2 assessed as residual enzyme activity at 10 uM
[5] = molecular target: Cyclin-dependent kinase 1 (Homo sapiens) (UniProt P06493); test: Inhibition of CDK1-mediated phosphorylation of […] in human HCT116 cells after 4 hrs by immunoblotting analysis; format: cell-based; details: HCT-116
Procedure, shortened: (§1)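 HCT116 colon cancer cells were kept in DMEM with 10% FCS. Cells (8×10^5) were plated, dosed 24 h later, and exposed for 4 or 24 h. Whole-cell lysates were made in RIPA buffer with phosphatase and protease inhibitor cocktails and normalised by BCA protein assay. They were immunoblotted for phospho-sites, total proteins and cyclins.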

CDK6/cyclin D1 = CDK6/cyclin D1 (Homo sapiens, UniProt Q00534); test: Inhibition of CDK6/cyclinD1 assessed as amount of ATP […] by luciferase activity based PKLight assay; format: protein-complex assay
Procedure, shortened: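 Purified recombinant CDK4/cycD1, CDK6/CycD1, CDK7/CycH/MAT1 or CDK9/CycT run with the supplier's substrate peptides under the manufacturer's protocol. Inhibition was read as ATP left at the end of the reaction, measured by luciferase luminescence (PKLight).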

[6] = molecular target: Dual specificity mitogen-activated protein kinase kinase 1 (Homo sapiens) (UniProt Q02750); test: Inhibition of MKK1 assessed as residual enzyme activity at 10 uM
MCF7 [7] = test: Induction of apoptosis in human MCF7 cells assessed as increase in sub-G1 population at 1 to 10 umol/L after 24 hrs by […] staining based flow cytometric analysis; format: functional, cell-based
Mus musculus [8] = test: Toxicity in nude BALB/c mouse assessed as adverse effect on weight at 5 mg/kg, ip bid for 14 days; format: organism-based; parameters: dose 5 mg/kg, route intraperitoneal; details: in vivo, 336 h
Procedure, shortened: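 Nude mice bearing MCF-7 tumors, randomized, given ip injections twice daily with vehicle or 5 or 10 mg/kg (10 or 20 mg/kg/day) for 14 days. Body weights were followed over the study; n=8–11 per group.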

[9] = molecular target: Dual specificity tyrosine-phosphorylation-regulated kinase 3 (Homo sapiens) (UniProt O43781); test: Inhibition of DYRK3 assessed as residual enzyme activity at 10 uM
[10] = molecular target: Casein kinase I isoform alpha (Homo sapiens, UniProt P48729); test: Inhibition of CK1 assessed as residual enzyme activity at 10 uM
[11] = molecular target: Tyrosine-protein kinase SYK (Homo sapiens) (UniProt P43405); test: Inhibition of SYK assessed as residual enzyme activity at 10 uM
Mus musculus [12] = test: Inhibition of cyclin-dependent kinase substrate […] phosphorylation in nude BALB/c mouse PBMC at 50 mg/kg, po measured after 24 hrs by immunostaining and flow cytometric analysis; format: functional, organism-based; parameters: dose 50 mg/kg
Procedure, shortened: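 Female nu/nu-BALB/c athymic nude mice (7 weeks old) given a single oral gavage dose in 28% PEG300/5% dimethylacetamide/10% HPB cyclodextrin in water. PBMC were isolated from cardiac blood after red-cell lysis, then fixed, permeabilized and stained with primary antibodies (1:100, 1 h, RT) and an Alexa Fluor 488 secondary (1:200, 1 h). Read-out was flow cytometry; n=4 (n=3 at 100 mg/kg).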

[13] = Elimination half life in mouse at 10 mg/kg, po; format: ADME, organism-based; parameters: dose 10 mg/kg, route oral; details: in vivo, read-out: beta t1/2
Procedure, shortened: (§2)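 Mice given 10 mg/kg by the ip, iv or oral route. Plasma levels were measured at 8 time points, with 3 animals per route for po and iv. Parameters came from a noncompartmental model. AUCINF was extrapolated to infinity, and bioavailability was calculated from AUCINF. The terminal slope used 3 points.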

[14] = molecular target: Cyclin-dependent kinase 6 (Homo sapiens) (UniProt Q00534); test: Inhibition of CDK6-mediated phosphorylation of RB protein in human HCT116 cells after 4 hrs by immunoblotting analysis; format: cell-based; details: HCT-116; procedure, shortened: as §1
Mus musculus [15] = test: AUC (0 to infinity) in mouse at 10 mg/kg, po; format: ADME, organism-based, Plasma; parameters: time infinity, dose 10 mg/kg, route oral; details: in vivo; procedure, shortened: as §2
[16] = molecular target: G2/mitotic-specific cyclin-B1 (Homo sapiens) (UniProt P14635); test: Inhibition of cyclin B in human HCT116 cells assessed as decrease in protein level at 1 umol/L after 24 hrs by immunoblotting analysis; format: cell-based; details: HCT-116; procedure, shortened: as §1
[17] = molecular target: Serine/threonine-protein kinase PAK 4 (Homo sapiens) (UniProt O96013); test: Inhibition of PAK4 assessed as residual enzyme activity at 10 uM
Mus musculus [18] = test: Inhibition of cyclin-dependent kinase substrate RB phosphorylation at Thr 821 in nude BALB/c mouse PBMC at 50 mg/kg, po measured after 24 hrs by immunostaining and flow cytometric analysis; format: functional, organism-based; parameters: dose 50 mg/kg
Procedure, shortened: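 Seven-week-old female nu/nu-BALB/c nude mice got a single oral gavage (vehicle 28% PEG300/5% dimethylacetamide/10% HPB cyclodextrin in water). Blood was taken by cardiac puncture at 6 h or 24 h, red cells were lysed, and PBMC were fixed and permeabilized. Cells were stained with Rb, Rb pThr821, PolII or PolII pSer2 antibodies plus an Alexa488 secondary, then read by flow cytometry; n=4 (n=3 at 100 mg/kg).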

Mus musculus [19] = test: Inhibition of cyclin-dependent kinase substrate RB phosphorylation at Ser807/811 in HCT116 xenografted nude BALB/c mouse at 25 mg/kg/day, po measured after 14 days by immunostaining and […] relative to control; format: organism-based; parameters: route oral; details: in vivo, 336 h
Procedure, shortened: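 HCT116 cells (5 × 10^6) were injected subcutaneously into the flank of female nu/nu-BALB/c nude mice. Mice were randomized at 100-200 mm3 and dosed daily by oral gavage for 14 days (vehicle 28% PEG300/5% dimethylacetamide/10% HPB cyclodextrin in water). Tumors were formalin-fixed and paraffin-embedded for Rb pSer807/811 or pThr821 immunohistochemistry (citrate pH 6.0 microwave retrieval), scoring >1000 cells per section. Student's t test.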

[20] = molecular target: Cyclin-dependent kinase 1 (Homo sapiens) (UniProt P06493); test: Inhibition of CDK1-mediated phosphorylation of PP1a at Thr320 in human HCT116 cells after 4 hrs by immunoblotting analysis; format: cell-based; details: HCT-116; procedure, shortened: as §1
[21] = molecular target: Serine/threonine-protein kinase BRSK2 (Homo sapiens) (UniProt Q8IWQ3); test: Inhibition of BRSK2 assessed as residual enzyme activity at 10 uM
[22] = molecular target: Serine/threonine-protein kinase PLK1 (Homo sapiens) (UniProt P53350); test: Inhibition of PLK1 assessed as residual enzyme activity at 10 uM
MCF7 [23] = test: Antitumor activity against human MCF7 cells xenografted in nude BALB/c mouse assessed as decrease in tumor volume at 5 mg/kg, ip bid for 14 days relative to control on day 1; format: functional; details: route intraperitoneal
Procedure, shortened: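 Randomised nude mice bearing MCF-7 tumours were injected intraperitoneally twice daily with 5 or 10 mg/kg (10 or 20 mg/kg/day) for 14 days. The control group received vehicle. Tumour volume was expressed relative to each animal's own day 1 volume.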

Sequence of Cyclin-dependent kinase 1 (Homo sapiens) (P06493 whole entry, looked up): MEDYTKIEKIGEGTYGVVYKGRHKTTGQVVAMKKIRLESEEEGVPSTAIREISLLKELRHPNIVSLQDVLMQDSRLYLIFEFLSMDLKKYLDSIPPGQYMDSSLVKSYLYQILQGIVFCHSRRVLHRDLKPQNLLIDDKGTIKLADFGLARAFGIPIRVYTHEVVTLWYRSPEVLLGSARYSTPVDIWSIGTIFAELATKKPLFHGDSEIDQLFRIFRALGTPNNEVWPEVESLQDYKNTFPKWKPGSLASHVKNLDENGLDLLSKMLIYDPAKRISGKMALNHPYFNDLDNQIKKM
Sequence of Homeodomain-interacting protein kinase 2 (Homo sapiens) (Q9H2X6 whole entry, looked up): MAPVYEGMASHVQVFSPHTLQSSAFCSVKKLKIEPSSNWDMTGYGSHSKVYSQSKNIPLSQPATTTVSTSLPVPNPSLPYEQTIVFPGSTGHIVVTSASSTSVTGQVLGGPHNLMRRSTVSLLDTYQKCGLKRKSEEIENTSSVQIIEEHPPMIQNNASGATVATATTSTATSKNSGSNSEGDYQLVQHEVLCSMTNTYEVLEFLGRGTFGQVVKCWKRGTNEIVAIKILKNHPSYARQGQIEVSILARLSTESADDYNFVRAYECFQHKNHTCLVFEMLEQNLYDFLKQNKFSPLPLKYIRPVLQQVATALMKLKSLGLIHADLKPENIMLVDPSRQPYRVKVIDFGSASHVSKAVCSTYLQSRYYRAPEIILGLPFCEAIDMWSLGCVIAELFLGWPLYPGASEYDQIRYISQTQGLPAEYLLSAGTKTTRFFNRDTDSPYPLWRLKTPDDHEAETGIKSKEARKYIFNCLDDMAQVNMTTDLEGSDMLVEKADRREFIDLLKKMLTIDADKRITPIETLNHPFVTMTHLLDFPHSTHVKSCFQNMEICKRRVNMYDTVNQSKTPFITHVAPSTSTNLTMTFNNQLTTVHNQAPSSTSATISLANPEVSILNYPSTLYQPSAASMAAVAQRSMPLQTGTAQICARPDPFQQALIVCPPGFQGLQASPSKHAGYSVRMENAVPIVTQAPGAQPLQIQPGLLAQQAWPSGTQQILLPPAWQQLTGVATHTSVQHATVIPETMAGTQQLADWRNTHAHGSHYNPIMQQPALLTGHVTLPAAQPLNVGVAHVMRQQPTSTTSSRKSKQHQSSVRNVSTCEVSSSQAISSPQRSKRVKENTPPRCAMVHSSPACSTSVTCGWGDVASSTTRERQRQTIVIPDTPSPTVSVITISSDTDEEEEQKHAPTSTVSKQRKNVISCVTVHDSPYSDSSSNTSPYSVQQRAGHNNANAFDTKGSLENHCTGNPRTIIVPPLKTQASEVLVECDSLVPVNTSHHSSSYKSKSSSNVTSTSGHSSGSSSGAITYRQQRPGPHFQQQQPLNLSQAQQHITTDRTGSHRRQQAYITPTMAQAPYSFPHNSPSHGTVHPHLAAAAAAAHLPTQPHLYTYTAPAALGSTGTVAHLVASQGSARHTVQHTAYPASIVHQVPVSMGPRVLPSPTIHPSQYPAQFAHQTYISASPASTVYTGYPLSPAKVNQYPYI
Sequence of Dual specificity mitogen-activated protein kinase kinase 1 (Homo sapiens) (Q02750 whole entry): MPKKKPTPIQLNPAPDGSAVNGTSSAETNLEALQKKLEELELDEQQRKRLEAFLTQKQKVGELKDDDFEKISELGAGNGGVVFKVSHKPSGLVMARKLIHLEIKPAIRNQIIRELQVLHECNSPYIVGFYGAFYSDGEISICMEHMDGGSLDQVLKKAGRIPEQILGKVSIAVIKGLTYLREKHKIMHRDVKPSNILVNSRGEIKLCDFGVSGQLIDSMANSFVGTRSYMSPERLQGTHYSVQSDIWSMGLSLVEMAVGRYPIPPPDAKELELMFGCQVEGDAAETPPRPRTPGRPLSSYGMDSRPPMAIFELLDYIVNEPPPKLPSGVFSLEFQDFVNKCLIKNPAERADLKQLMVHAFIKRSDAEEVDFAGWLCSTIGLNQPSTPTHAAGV
Sequence of Calcium/calmodulin-dependent protein kinase kinase 2 (Q96RR4 2-588 limits assumed): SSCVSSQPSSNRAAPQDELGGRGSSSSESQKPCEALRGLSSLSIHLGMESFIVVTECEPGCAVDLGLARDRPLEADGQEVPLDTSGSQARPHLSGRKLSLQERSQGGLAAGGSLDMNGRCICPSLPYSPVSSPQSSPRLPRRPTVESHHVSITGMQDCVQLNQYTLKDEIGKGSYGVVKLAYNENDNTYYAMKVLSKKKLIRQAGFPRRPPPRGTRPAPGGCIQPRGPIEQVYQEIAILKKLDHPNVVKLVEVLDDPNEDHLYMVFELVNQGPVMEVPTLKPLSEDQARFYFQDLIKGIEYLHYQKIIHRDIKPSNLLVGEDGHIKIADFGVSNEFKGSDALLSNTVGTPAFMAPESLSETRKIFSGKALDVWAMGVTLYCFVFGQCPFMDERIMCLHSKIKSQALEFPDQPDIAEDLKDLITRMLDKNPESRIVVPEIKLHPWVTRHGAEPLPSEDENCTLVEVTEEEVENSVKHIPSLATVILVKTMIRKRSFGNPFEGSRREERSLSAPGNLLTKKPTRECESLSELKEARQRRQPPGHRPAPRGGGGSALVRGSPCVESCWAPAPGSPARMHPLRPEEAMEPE
Sequence of Casein kinase I isoform alpha (P48729 2-337 limits assumed): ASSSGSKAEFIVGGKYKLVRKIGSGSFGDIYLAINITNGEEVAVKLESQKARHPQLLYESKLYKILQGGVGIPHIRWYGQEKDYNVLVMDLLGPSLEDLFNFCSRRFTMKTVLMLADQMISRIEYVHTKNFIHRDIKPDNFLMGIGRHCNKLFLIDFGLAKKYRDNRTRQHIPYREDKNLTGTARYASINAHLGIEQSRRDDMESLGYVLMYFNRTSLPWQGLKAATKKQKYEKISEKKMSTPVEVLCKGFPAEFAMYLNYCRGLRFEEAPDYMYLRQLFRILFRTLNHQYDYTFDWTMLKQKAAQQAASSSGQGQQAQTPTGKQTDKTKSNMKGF
Sequence of CDK6/cyclin D1 (P24385 whole entry): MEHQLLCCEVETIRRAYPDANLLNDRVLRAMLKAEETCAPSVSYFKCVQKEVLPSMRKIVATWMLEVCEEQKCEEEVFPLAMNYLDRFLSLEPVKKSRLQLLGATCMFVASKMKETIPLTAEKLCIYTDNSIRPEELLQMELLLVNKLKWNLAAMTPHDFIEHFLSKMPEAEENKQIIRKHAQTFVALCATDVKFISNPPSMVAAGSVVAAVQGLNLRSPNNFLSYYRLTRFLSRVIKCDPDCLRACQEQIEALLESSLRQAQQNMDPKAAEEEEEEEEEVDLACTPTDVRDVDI
Sequence of CDK6/cyclin D1 (Q00534 whole entry): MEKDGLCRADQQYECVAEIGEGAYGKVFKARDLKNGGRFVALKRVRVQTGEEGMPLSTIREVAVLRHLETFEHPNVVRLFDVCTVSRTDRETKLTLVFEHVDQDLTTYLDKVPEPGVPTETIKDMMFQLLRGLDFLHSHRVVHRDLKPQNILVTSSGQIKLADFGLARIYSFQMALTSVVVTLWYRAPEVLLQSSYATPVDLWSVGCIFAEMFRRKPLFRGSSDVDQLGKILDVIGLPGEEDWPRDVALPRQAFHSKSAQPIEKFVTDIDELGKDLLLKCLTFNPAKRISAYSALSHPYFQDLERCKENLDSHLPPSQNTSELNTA
Sequence of Serine/threonine-protein kinase PLK1 (Homo sapiens) (P53350 whole entry): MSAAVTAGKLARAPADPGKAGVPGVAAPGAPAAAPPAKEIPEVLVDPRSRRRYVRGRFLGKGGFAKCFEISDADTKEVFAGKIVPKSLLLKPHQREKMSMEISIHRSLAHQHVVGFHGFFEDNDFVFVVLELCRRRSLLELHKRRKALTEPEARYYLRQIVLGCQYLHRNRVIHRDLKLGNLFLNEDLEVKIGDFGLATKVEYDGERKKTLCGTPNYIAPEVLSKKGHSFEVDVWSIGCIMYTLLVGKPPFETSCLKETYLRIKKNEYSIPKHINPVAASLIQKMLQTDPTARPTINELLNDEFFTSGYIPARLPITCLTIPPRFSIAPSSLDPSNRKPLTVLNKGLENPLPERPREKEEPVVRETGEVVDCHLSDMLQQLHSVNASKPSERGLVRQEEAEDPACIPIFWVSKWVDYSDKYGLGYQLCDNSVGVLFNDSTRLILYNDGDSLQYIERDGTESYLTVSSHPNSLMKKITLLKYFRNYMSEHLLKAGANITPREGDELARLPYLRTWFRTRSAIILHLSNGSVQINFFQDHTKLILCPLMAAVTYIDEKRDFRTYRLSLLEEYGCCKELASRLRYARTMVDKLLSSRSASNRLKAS
Sequence of Serine/threonine-protein kinase N2 (Homo sapiens) (Q16513 whole entry, looked up): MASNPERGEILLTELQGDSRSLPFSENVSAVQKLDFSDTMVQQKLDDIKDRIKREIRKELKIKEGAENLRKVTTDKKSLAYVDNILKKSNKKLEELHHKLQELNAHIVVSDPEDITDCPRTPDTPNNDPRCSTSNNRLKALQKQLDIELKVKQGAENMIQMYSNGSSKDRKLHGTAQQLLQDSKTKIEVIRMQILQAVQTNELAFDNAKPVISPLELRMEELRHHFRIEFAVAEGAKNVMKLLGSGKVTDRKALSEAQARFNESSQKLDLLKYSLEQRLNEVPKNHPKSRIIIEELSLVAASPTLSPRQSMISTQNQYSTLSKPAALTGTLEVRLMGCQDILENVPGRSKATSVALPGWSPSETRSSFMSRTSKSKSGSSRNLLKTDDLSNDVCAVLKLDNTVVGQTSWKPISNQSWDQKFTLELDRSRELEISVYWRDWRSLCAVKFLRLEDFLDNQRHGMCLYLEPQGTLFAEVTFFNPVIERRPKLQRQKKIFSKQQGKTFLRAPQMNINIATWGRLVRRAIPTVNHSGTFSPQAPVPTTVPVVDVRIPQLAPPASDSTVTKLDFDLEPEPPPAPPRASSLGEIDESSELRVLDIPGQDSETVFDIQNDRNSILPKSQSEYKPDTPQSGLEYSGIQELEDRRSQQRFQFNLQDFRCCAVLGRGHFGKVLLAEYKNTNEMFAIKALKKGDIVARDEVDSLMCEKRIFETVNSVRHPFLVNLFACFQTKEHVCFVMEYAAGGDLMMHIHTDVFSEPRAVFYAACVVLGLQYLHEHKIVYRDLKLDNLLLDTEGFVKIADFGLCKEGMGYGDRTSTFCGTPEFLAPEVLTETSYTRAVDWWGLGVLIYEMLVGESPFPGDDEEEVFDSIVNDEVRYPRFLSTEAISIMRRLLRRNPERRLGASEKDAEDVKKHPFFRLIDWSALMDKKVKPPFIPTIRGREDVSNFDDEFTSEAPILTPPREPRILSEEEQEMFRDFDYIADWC

CC(C)c1cnn2c(NCc3ccccc3)cc(N[C@@H](CO)[C@H](O)CO)nc12
Activity [1]: 73%
IC50 [2]: 0.33 µM
Activity [3]: 23%
Activity [4]: 106%
inhibition [5]: inactive
IC50 (CDK6/cyclin D1): 35.5 µM
Activity [6]: 65%
Activity (MCF7 [7]): Active
Activity (Mus musculus [8]): Non-toxic
Activity [9]: 88%
Activity [10]: 19%
Activity [11]: 120%
inhibition (Mus musculus [12]): inactive
half-life [13]: 2.97 h
inhibition [14]: inactive
AUC (Mus musculus [15]): 32100 ng·h/mL
inhibition [16]: Active
Activity [17]: 55%
inhibition (Mus musculus [18]): inactive
inhibition (INH) (Mus musculus [19]): Active
inhibition [20]: Active
Activity [21]: 108%
Activity [22]: 68%
inhibition in vivo at 5 mg/kg (MCF7 [23]): 30%
